Measured values: ChEMBL document CHEMBL3352584, “Novel DNA gyrase inhibiting spiropyrimidinetriones with a benzisoxazole scaffold: SAR and in vivo characterization” (J Med Chem, 2014)
Values after ≈ are worked out from the molar mass of the structure shown.

Tests used:
DNA gyrase = DNA gyrase (Escherichia coli, UniProt P0AES4+P0AES6); assay: Inhibition of Escherichia coli DNA gyrase using fluorescence-tagged DNA by fluorescenct polarization assay; assay type: protein-complex assay
Method in brief: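 E. coli DNA gyrase supercoiling assay. The read-out was differential binding of a fluorescence-tagged DNA to relaxed versus supercoiled DNA, giving IC50.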

[1] = Fraction unbound in human plasma at 10 uM after 16 hrs by LC-MS/MS analysis; assay type: ADME, cell-free
Method in brief: (§1)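 Compound at 10 μM in human, rat or mouse plasma, equilibrium dialysis against buffer at 37 °C for 16 h. Buffer and plasma concentrations measured by LC-MS/MS, and the free fraction taken from their ratio.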

[2] = Solubility of the compound; assay type: physicochemical
Streptococcus pneumoniae [3] = assay: Antimicrobial activity against Streptococcus pneumoniae by broth microdilution method; assay type: functional
Method in brief: (§2)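 Broth microdilution following CLSI guidelines. Values under 12.5 μM are averages of three or more replicates.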

Streptococcus pyogenes = assay: Antimicrobial activity against Streptococcus pyogenes by broth microdilution method; assay type: functional; method in brief: as §2
Staphylococcus aureus [4] = assay: Antimicrobial activity against methicillin-sensitive Staphylococcus aureus by broth microdilution method; assay type: functional; method in brief: as §2
Staphylococcus aureus [5] = assay: Antimicrobial activity against methicillin-resistant and quinolone-resistant Staphylococcus aureus by broth microdilution method; assay type: functional; method in brief: as §2
Haemophilus influenzae = assay: Antimicrobial activity against Haemophilus influenzae by broth microdilution method; assay type: functional; method in brief: as §2
Escherichia coli [6] = assay: Antimicrobial activity against Escherichia coli by broth microdilution method; assay type: functional; method in brief: as §2
Escherichia coli [7] = assay: Antimicrobial activity against tolC-deficient Escherichia coli by broth microdilution method; assay type: functional; method in brief: as §2
Staphylococcus aureus [8] = assay: Antimicrobial activity against methicillin-sensitive Staphylococcus aureus by broth microdilution method in presence of 50% human serum; assay type: functional
Method in brief: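 CLSI broth microdilution against methicillin-sensitive S. aureus, run with 50% human serum added to the medium to reflect plasma protein binding. Values under 12.5 μM are averages of three or more replicates.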

Staphylococcus aureus [9] = assay: Antimicrobial activity against Staphylococcus aureus 2375 harboring GyrA S84L mutant, GyrB R144A mutant and ParC S80Y/E84G/V693M mutant and ParE N141S mutant by broth microdilution method; assay type: functional
Streptococcus pneumoniae [10] = assay: Antimicrobial activity against wild-type Streptococcus pneumoniae 548 by broth microdilution method; assay type: functional; method in brief: as §2
Streptococcus pneumoniae [11] = assay: Antimicrobial activity against Streptococcus pneumoniae 2800 harboring GyrB K143I/T172A mutant by broth microdilution method; assay type: functional
Streptococcus pneumoniae [12] = assay: Antimicrobial activity against Streptococcus pneumoniae 2485 harboring GyrA S81F mutant, GyrB D160E/T329A mutant and ParC S79F mutant by broth microdilution method; assay type: functional
Staphylococcus aureus [13] = assay: Antimicrobial activity against wild-type Staphylococcus aureus 516 by broth microdilution method; assay type: functional; method in brief: as §2
Staphylococcus aureus [14] = assay: Antimicrobial activity against Staphylococcus aureus 2792 harboring wild-type GyrA and GyrB R144A mutant by broth microdilution method; assay type: functional
[15] = Fraction unbound in mouse plasma at 10 uM after 16 hrs by LC-MS/MS analysis; assay type: ADME, cell-free; method in brief: as §1
[16] = Clearance in mouse at 3 mg/kg, iv or at 10 mg/kg, po by LC-MS/MS method; assay type: ADME, organism-based; conditions: in vivo
Method in brief: (§3)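 Male mice (CD-1) or male Wistar Hannover rats, three per experiment, given a 15 min iv infusion at 3 mg/kg or oral dosing at 10 mg/kg. Vehicle was DMA:TEG:saline 40/40/20 for mice and meglumine/cyclodextrin for rats. Serial jugular blood was taken over 0–24 h, plasma analysed by LC-MS/MS, and a noncompartmental analysis used. Mean values are given.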

[17] = Bioavailability in mouse at 3 mg/kg, iv or at 10 mg/kg, po by LC-MS/MS method; assay type: ADME, organism-based; conditions: in vivo; method in brief: as §3
[18] = Fraction unbound in rat plasma at 10 uM after 16 hrs by LC-MS/MS analysis; assay type: ADME, cell-free; method in brief: as §1
[19] = Clearance in rat at 3 mg/kg, iv or at 10 mg/kg, po by LC-MS/MS method; assay type: ADME, organism-based; conditions: in vivo; method in brief: as §3
[20] = Bioavailability in rat at 3 mg/kg, iv or at 10 mg/kg, po by LC-MS/MS method; assay type: ADME, organism-based; conditions: in vivo; method in brief: as §3

Structure (SMILES)	IC50 (DNA gyrase)	fraction unbound at 16 h, 10 µM [1]	solubility [2]	MIC (Streptococcus pneumoniae [3])	MIC (Streptococcus pyogenes)	MIC (Staphylococcus aureus [4])	MIC (Staphylococcus aureus [5])	MIC (Haemophilus influenzae)	MIC (Escherichia coli [6])	MIC (Escherichia coli [7])	MIC (Staphylococcus aureus [8])	further results
Cc1noc2c(Cl)c3c(cc12)CC1(C(=O)NC(=O)NC1=O)C1C(C)OC(C)CN31 (racemic)	0.37 µM	0.03	330 µM (≈ 138 µg/mL)	50 µM (≈ 20.9 µg/mL)	25 µM (≈ 10.5 µg/mL)	6.2 µM (≈ 2.6 µg/mL)	12 µM (≈ 5.03 µg/mL)	3.1 µM (≈ 1.3 µg/mL)	200 µM (≈ 83.8 µg/mL)	≤ 0.2 µM	50 µM	–
O=C(O)c1cn(C2CC2)c2cc(N3CCNCC3)c(F)cc2c1=O [CIPROFLOXACIN]	–	–	–	1.5 µM (≈ 0.497 µg/mL)	1.5 µM (≈ 0.497 µg/mL)	0.91 µM (≈ 0.302 µg/mL)	96 µM (≈ 31.8 µg/mL)	< 0.1 µM	0.06 µM (≈ 0.0199 µg/mL)	< 0.1 µM	–	–
COc1noc2c(F)c3c(cc12)CC1(C(=O)NC(=O)NC1=O)[C@H]1[C@H](C)O[C@H](C)CN31	0.97 µM	0.09	510 µM (≈ 213 µg/mL)	25 µM (≈ 10.5 µg/mL)	6.2 µM (≈ 2.59 µg/mL)	3.1 µM (≈ 1.3 µg/mL)	3.1 µM (≈ 1.3 µg/mL)	3.1 µM (≈ 1.3 µg/mL)	200 µM (≈ 83.7 µg/mL)	≤ 0.2 µM	–	–
Cc1noc2c(F)c3c(cc12)CC1(C(=O)NC(=O)NC1=O)[C@@H]1[C@@H](C)O[C@H](C)CN31	13 µM	0.082	190 µM (≈ 76.5 µg/mL)	100 µM (≈ 40.2 µg/mL)	200 µM (≈ 80.5 µg/mL)	25 µM (≈ 10.1 µg/mL)	50 µM (≈ 20.1 µg/mL)	25 µM (≈ 10.1 µg/mL)	> 200 µM	1.6 µM (≈ 0.644 µg/mL)	–	–
C[C@@H]1CN2c3c(cc4c(N)noc4c3F)CC3(C(=O)NC(=O)NC3=O)[C@H]2[C@H](C)O1	0.26 µM	0.13	330 µM (≈ 133 µg/mL)	6.2 µM (≈ 2.5 µg/mL)	3.1 µM (≈ 1.25 µg/mL)	25 µM (≈ 10.1 µg/mL)	50 µM (≈ 20.2 µg/mL)	1.6 µM (≈ 0.645 µg/mL)	100 µM (≈ 40.3 µg/mL)	≤ 0.2 µM	–	–
CO[C@@H]1[C@@H](OC(N)=O)[C@@H](O)[C@H](Oc2ccc3c(O)c(NC(=O)c4ccc(O)c(CC=C(C)C)c4)c(=O)oc3c2C)OC1(C)C [NOVOBIOCIN]	–	–	–	–	–	–	–	–	–	–	–	MIC (Staphylococcus aureus [9]): 4.3 mg/L (≈ 7.02 µM); MIC (Streptococcus pneumoniae [10]): 1 mg/L (≈ 1.63 µM); MIC (Streptococcus pneumoniae [11]): > 16 mg/L; MIC (Streptococcus pneumoniae [12]): 0.13 mg/L (≈ 0.212 µM); MIC (Staphylococcus aureus [13]): 0.13 mg/L (≈ 0.212 µM); MIC (Staphylococcus aureus [14]): 32 mg/L (≈ 52.2 µM)
CC(=O)NC[C@H]1CN(c2ccc(N3CCOCC3)c(F)c2)C(=O)O1 [LINEZOLID]	> 32 µM	0.71	–	3.1 µM (≈ 1.05 µg/mL)	3.1 µM (≈ 1.05 µg/mL)	6.2 µM (≈ 2.09 µg/mL)	6.2 µM (≈ 2.09 µg/mL)	23 µM (≈ 7.76 µg/mL)	> 200 µM	20 µM (≈ 6.75 µg/mL)	12 µM	–
C[C@H]1COc2c(N3CCN(C)CC3)c(F)cc3c(=O)c(C(=O)O)cn1c23.C[C@H]1COc2c(N3CCN(C)CC3)c(F)cc3c(=O)c(C(=O)O)cn1c23.O [LEVOFLOXACIN]	–	–	–	–	–	–	–	–	–	–	–	MIC (Staphylococcus aureus [9]): > 16 mg/L; MIC (Staphylococcus aureus [13]): 0.13 mg/L; MIC (Staphylococcus aureus [14]): 0.25 mg/L
C[C@@H]1CN2c3c(cc4c(C(F)F)noc4c3F)CC3(C(=O)NC(=O)NC3=O)[C@H]2[C@H](C)O1	0.48 µM	0.028	> 1000 µM	3.1 µM (≈ 1.36 µg/mL)	1.2 µM (≈ 0.526 µg/mL)	0.39 µM (≈ 0.171 µg/mL)	0.39 µM (≈ 0.171 µg/mL)	0.62 µM (≈ 0.272 µg/mL)	25 µM (≈ 11 µg/mL)	≤ 0.2 µM	3.1 µM	fraction unbound at 16 h, 10 µM [15]: 0.044; clearance [16]: 2.82 L/h/kg; bioavailability [17]: 95%; fraction unbound at 16 h, 10 µM [18]: 0.043; clearance [19]: 0.06 L/h/kg; bioavailability [20]: 87%
COCc1noc2c(F)c3c(cc12)CC1(C(=O)NC(=O)NC1=O)C1C(C)OC(C)CN31 (racemic)	1.6 µM	0.096	180 µM (≈ 77.8 µg/mL)	12 µM (≈ 5.19 µg/mL)	6.2 µM (≈ 2.68 µg/mL)	3.1 µM (≈ 1.34 µg/mL)	6.2 µM (≈ 2.68 µg/mL)	12 µM (≈ 5.19 µg/mL)	200 µM (≈ 86.5 µg/mL)	≤ 0.2 µM	–	–
CC1CN2c3c(cc4c(C5CC5)noc4c3F)CC3(C(=O)NC(=O)NC3=O)C2C(C)O1 (racemic)	0.34 µM	0.052	29 µM (≈ 12.4 µg/mL)	25 µM (≈ 10.7 µg/mL)	6.2 µM (≈ 2.66 µg/mL)	1.6 µM (≈ 0.685 µg/mL)	12 µM (≈ 5.14 µg/mL)	3.1 µM (≈ 1.33 µg/mL)	100 µM (≈ 42.8 µg/mL)	≤ 0.2 µM	–	–
C[C@@H]1CN2c3c(cc4c(Cl)noc4c3F)CC3(C(=O)NC(=O)NC3=O)[C@H]2[C@H](C)O1	0.21 µM	< 0.01	> 1000 µM	12 µM (≈ 5.07 µg/mL)	6.2 µM (≈ 2.62 µg/mL)	0.39 µM (≈ 0.165 µg/mL)	0.78 µM (≈ 0.33 µg/mL)	25 µM (≈ 10.6 µg/mL)	25 µM (≈ 10.6 µg/mL)	6.2 µM (≈ 2.62 µg/mL)	12 µM	–
Cc1noc2c(F)c3c(cc12)CC1(C(=O)NC(=O)NC1=O)[C@@H]1[C@@H](C)O[C@@H](C)CN31	> 83 µM	0.035	> 1000 µM	> 200 µM	–	> 200 µM	> 200 µM	> 200 µM	> 200 µM	50 µM (≈ 20.1 µg/mL)	–	–
Cc1noc2c(F)c3c(cc12)CC1(C(=O)NC(=O)NC1=O)C1C(C)OC(C)CN31 (racemic)	0.38 µM	0.063	> 1000 µM	21 µM (≈ 8.45 µg/mL)	–	2.8 µM (≈ 1.13 µg/mL)	2.5 µM (≈ 1.01 µg/mL)	2.5 µM (≈ 1.01 µg/mL)	100 µM (≈ 40.2 µg/mL)	0.3 µM (≈ 0.121 µg/mL)	–	–
CC1CN2c3c(cc4c(C(C)(C)C)noc4c3F)CC3(C(=O)NC(=O)NC3=O)C2C(C)O1 (racemic)	4 µM	0.042	770 µM (≈ 342 µg/mL)	200 µM (≈ 88.9 µg/mL)	50 µM (≈ 22.2 µg/mL)	18 µM (≈ 8 µg/mL)	18 µM (≈ 8 µg/mL)	200 µM (≈ 88.9 µg/mL)	> 200 µM	3.1 µM (≈ 1.38 µg/mL)	–	–
Cc1noc2c(F)c3c(cc12)CC1(C(=O)NC(=O)NC1=O)[C@H]1[C@H](C)O[C@@H](C)CN31	26 µM	0.051	340 µM (≈ 137 µg/mL)	> 200 µM	> 200 µM	> 200 µM	> 200 µM	200 µM (≈ 80.5 µg/mL)	> 200 µM	12 µM (≈ 4.83 µg/mL)	–	–
C[C@@H]1CN2c3c(cc4c(C(F)(F)F)noc4c3F)CC3(C(=O)NC(=O)NC3=O)[C@H]2[C@H](C)O1	0.61 µM	< 0.01	53 µM (≈ 24.2 µg/mL)	12 µM (≈ 5.48 µg/mL)	3.1 µM (≈ 1.41 µg/mL)	0.78 µM (≈ 0.356 µg/mL)	1.6 µM (≈ 0.73 µg/mL)	1.6 µM (≈ 0.73 µg/mL)	25 µM (≈ 11.4 µg/mL)	≤ 0.2 µM	100 µM	fraction unbound at 16 h, 10 µM [15]: 0.078; clearance [16]: 2.76 L/h/kg; bioavailability [17]: 63%; fraction unbound at 16 h, 10 µM [18]: 0.078; clearance [19]: 0.138 L/h/kg; bioavailability [20]: 60%
Cc1noc2c(F)c3c(cc12)CC1(C(=O)NC(=O)NC1=O)C1C(C)CC(C)CN31 (racemic)	0.34 µM	< 0.01	< 1 µM	100 µM (≈ 40 µg/mL)	200 µM (≈ 80.1 µg/mL)	25 µM (≈ 10 µg/mL)	25 µM (≈ 10 µg/mL)	> 200 µM	50 µM (≈ 20 µg/mL)	6.2 µM (≈ 2.48 µg/mL)	50 µM	–
